Only some compounds are listed: those with a hit (about 2.3% of all), similar ones and a draw of the others.
TRPC6 activator: activates the mouse TRPC6 cation channel | HEK293-TRPC6 membrane potential dye fluorescence; active compounds read high | Q61143 | hit rate 0.13% among 310,000 | B-score at 10 µM;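 active = B-score of the integrated fluorescence ratio above library mean plus 3 SD, and starting fluorescence ratio within library mean plus 5 SD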;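 also: higher score means more depolarization so channel activation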
TRPC4 inh: blocks the mouse TRPC4 cation channel. HEK293 TRPC4beta/mu-opioid, DAMGO-evoked Fluo4 calcium flux; active compounds read low. B-score at 10 µM. hit rate 0.39% among 300,000. AID 2247;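 active = B-score over 3 SD under the library average, no early fluorescence shift, positive overall ratio signal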
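Assay system – HEK293 line stably carrying TRPC4beta and mu-opioid receptor · Doses – single dose · Detection – Fluo4 calcium-dye fluorescence, kinetic read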
TRPC6 inh: blocks the mouse TRPC6 cation channel; HEK293-TRPC6, membrane potential dye, ACh-evoked depolarization; active compounds read low; hit rate 1.1% among 310,000; B-score at 10 µM; Q61143; AID 2553;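 active = B-score under library mean minus 3 SD, initial fluorescence not abnormally high, positive integrated signal ratio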;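 also: B-score derived from integrated fluorescence ratio over the kinetic read; more negative B-score means stronger inhibition of depolarization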
TRPC4 agonist: TRPC4 (mouse) channel activation; HEK293 TRPC4beta/mu-opioid, Fluo4 calcium fluorescence; active compounds read high; B-score at 10 µM; hit rate 0.49% among 310,000; AID 2237;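 active = B-score above 5 SD of library B-scores, and initial fluorescence ratio not above library mean plus 5 SD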;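 also: positive B-score marks a calcium rise read as TRPC4 activation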
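Assay system – TRPC4beta and mu-opioid receptor HEK293 stable cells · Measured by – Fluo4 fluorescence, kinetic · Schedule – dye loading 45 min room temperature, 110 s kinetic read · Read-out – B-scored integrated calcium fluorescence ratio · Controls – buffer and maximal DAMGO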
TRPC4 PAM: TRPC4 (mouse) allosteric potentiation. HEK293 TRPC4beta/mu-opioid, DAMGO EC20, Fluo-4 Ca2+ flux; active compounds read high. B-score at 10 µM. hit rate 0.42% among 310,000. AID 2227;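 active = B-score of calcium response area above 5 SD of library B-scores, with initial fluorescence ratio within 5 SD of library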;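 also: B-score of integrated fluorescence ratio over time as area under calcium response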
An asterisk follows results filed as active.

What do the screens show for `Brc1ccccc1OCCCN1CCCC1`?
TRPC6 activator: inactive; TRPC4 inh: inactive; TRPC6 inh: inactive; TRPC4 agonist: inactive; TRPC4 PAM: inactive

Results for CC(C)c1ccc(C(C(=O)NC2CCCC2)N(C(=O)c2csnn2)C2CC2)cc1 (configuration not stated) ?
TRPC6 activator: inactive; TRPC4 inh: inactive; TRPC6 inh: inactive; TRPC4 agonist: inactive; TRPC4 PAM: inactive

Results for CC(=O)c1c(C)n(-c2ccccc2)c2ccc(OCC(O)CN3CCOCC3)cc12 (configuration not stated) ?
TRPC6 activator: inactive; TRPC4 inh: inactive; TRPC6 inh: inactive; TRPC4 agonist: inactive; TRPC4 PAM: inactive

What do the screens show for `CCOc1ccc(N=c2cc(-c3ccc(OC)cc3)oc3ccccc23)cc1`?
TRPC6 activator: inactive; TRPC4 inh: inactive; TRPC6 inh: inactive; TRPC4 agonist: inactive; TRPC4 PAM: inactive

Results for CCCCN(CC)CCCNC(=O)c1cc2cc3ccc(C)cc3nc2o1 ?
TRPC6 activator: inactive; TRPC4 inh: inactive; TRPC6 inh: inactive; TRPC4 agonist: inactive; TRPC4 PAM: 16*

What do the screens show for `N#Cc1sc(NCc2ccccn2)nc1Cl`?
TRPC6 activator: inactive; TRPC4 inh: inactive; TRPC6 inh: inactive; TRPC4 agonist: inactive; TRPC4 PAM: inactive

What do the screens show for `COc1ccc(C(CNc2ncnc3sccc23)N(C)C)cc1OC` (configuration not stated)?
TRPC6 activator: inactive; TRPC4 inh: inactive; TRPC6 inh: inactive; TRPC4 agonist: 45*; TRPC4 PAM: inactive

Results for O=S(=O)(c1ccc(Cl)cc1)N1CCN2CCCC2C1 (configuration not stated) ?
TRPC6 activator: inactive; TRPC4 inh: inactive; TRPC6 inh: inactive; TRPC4 agonist: 98*; TRPC4 PAM: 34*

Results for O=[N+]([O-])c1ccccc1CN1CCN(Cc2c[nH]c3ccccc23)CC1 ?
TRPC6 activator: inactive; TRPC4 inh: -7*; TRPC6 inh: inactive; TRPC4 agonist: inactive; TRPC4 PAM: inactive

How did COc1ccc(-n2cnnc2SCC(=O)N(C)c2ccccc2)cc1 do in these assays?
TRPC6 activator: inactive; TRPC4 inh: inactive; TRPC6 inh: inactive; TRPC4 agonist: inactive; TRPC4 PAM: inactive

What do the screens show for `Fc1ccc(-c2nnc3ccc(N4CCc5ccccc5C4)nn23)cc1`?
TRPC6 activator: inactive; TRPC4 inh: inactive; TRPC6 inh: inactive; TRPC4 agonist: inactive; TRPC4 PAM: inactive

What do the screens show for `O=C(c1cc(COc2ccccc2)on1)N1CCCC(CN2CCOCC2)C1` (configuration not stated)?
TRPC6 activator: inactive; TRPC4 inh: inactive; TRPC6 inh: inactive; TRPC4 agonist: inactive; TRPC4 PAM: inactive

How did O=C(NCc1ccccc1)C1=C[C@H](c2ccc(Br)cc2)C[C@H](OCc2ccc(CO)cc2)O1 do in these assays?
TRPC6 activator: inactive; TRPC4 inh: inactive; TRPC6 inh: inactive; TRPC4 agonist: inactive; TRPC4 PAM: 15*

Results for Cc1cc(C)c2c(CC(=O)NC3CCS(=O)(=O)C3)coc2c1 (configuration not stated) ?
TRPC6 activator: inactive; TRPC4 inh: inactive; TRPC6 inh: inactive; TRPC4 agonist: inactive; TRPC4 PAM: inactive

How did CCOC(=O)[C@@H]1CCNC[C@@H]1c1ccccc1 do in these assays?
TRPC6 activator: inactive; TRPC4 inh: inactive; TRPC6 inh: inactive; TRPC4 agonist: 190*; TRPC4 PAM: inactive

How did Cc1nn(-c2cccc(Cl)c2)c2nc(C(F)(F)F)[nH]c(=O)c12 do in these assays?
TRPC6 activator: inactive; TRPC4 inh: -8*; TRPC6 inh: inactive; TRPC4 agonist: inactive; TRPC4 PAM: inactive

How did CC(C)Cn1cnc2c(c(-c3ccccc3)c(-c3ccccc3)n2Cc2ccco2)c1=N do in these assays?
TRPC6 activator: inactive; TRPC4 inh: inactive; TRPC6 inh: -5*; TRPC4 agonist: inactive; TRPC4 PAM: inactive

What do the screens show for `COc1ccc(SC[C@H](Cc2ccccc2)N2CCN(C)CCC2=O)cc1`?
TRPC6 activator: inactive; TRPC4 inh: -8*; TRPC6 inh: inactive; TRPC4 agonist: inactive; TRPC4 PAM: inactive
